MrgX1 antagonist: blocks BAM8-22 activation of human MrgX1 receptor; MRGX1-HEK293 calcium flux, Fluo-4, BAM8-22 antagonism; stronger effect = lower value; B-score at 10 µM; actives 1.3% (n = 310,000);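 active = calcium-response B-score plate-corrected more than 3 library SD below zero, starting fluorescence within 5 deviations, no agonist response on first addition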;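 note: peak minus trough fluorescence over baseline after final BAM8-22 challenge near maximal dose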
Target sequence (Q96LB2 whole entry, looked up): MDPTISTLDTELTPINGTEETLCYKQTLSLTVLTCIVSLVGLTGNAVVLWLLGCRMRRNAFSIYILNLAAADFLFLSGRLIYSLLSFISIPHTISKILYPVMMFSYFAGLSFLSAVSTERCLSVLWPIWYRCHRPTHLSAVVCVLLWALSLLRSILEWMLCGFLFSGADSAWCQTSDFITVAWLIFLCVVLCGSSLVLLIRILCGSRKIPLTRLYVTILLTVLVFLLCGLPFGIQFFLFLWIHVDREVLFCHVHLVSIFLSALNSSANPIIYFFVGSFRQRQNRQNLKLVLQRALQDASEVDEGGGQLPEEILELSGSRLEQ
RGS4 pot: potentiators or activators of RGS4. B-score at 10 µM. HEK293 M3R/inducible RGS4, carbachol calcium flux Fluo4; stronger effect = lower value. actives 0.92% (n = 310,000). AID 463111;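 active = B-score of the integrated calcium signal more than 4 SD below the library mean, with starting fluorescence not abnormally high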;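 note: negative B-score means reduced calcium response which marks RGS4 activation or potentiation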
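Also added: carbachol at ECmax as muscarinic agonist stimulus; Assay system: HEK293 cells with stable M3R and inducible RGS4; Timing: overnight RGS4 induction, 30 min dye load 37 °C, 20 min compound RT; Measured by: Fluo4-AM (2 µM) calcium-flux fluorescence, kinetic read.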
KCC2 mod: modulates chloride dependent transport by human KCC2; Q9H2X9; KCC2 cells, thallium flux FluoZin-2 fluorescence; B-score of Tl+ flux slope (higher = more flux/activation; lower = inhibition) at 10 µM; actives 2.2% (n = 190,000);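 active = thallium flux slope and its plate-corrected score both differing from the plate sample mean at a set confidence after two filtering rounds, in either direction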;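 note: slope of fluorescence scaled to starting intensity during 10 to 20 s after thallium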
RGS4 block: inhibitors of human RGS4; P49798; HEK293 M3R/RGS4 inducible, Fluo-4 calcium flux; stronger effect = higher value; triggered by carbachol at its EC20; B-score at 10 µM; actives 0.45% (n = 310,000); AID 463165;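 active = B-score, a plate-corrected calcium signal, over three deviations above library mean, with baseline fluorescence within five deviations of library mean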;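 note: RGS4 expression induced by doxycycline in cells with stable M3 receptor; B-score is computed from the integrated fluorescence ratio over baseline after carbachol; higher B-score means a larger calcium signal and so more RGS4 inhibition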
Target sequence (P49798 whole entry, looked up): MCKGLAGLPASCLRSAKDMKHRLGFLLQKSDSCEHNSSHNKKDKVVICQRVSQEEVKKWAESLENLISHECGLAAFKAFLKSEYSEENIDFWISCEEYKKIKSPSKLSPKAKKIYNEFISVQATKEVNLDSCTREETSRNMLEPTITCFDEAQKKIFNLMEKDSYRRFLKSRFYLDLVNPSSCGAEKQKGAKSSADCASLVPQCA
MrgX1 ag: activates human MrgX1 receptor signaling; Q96LB2; MrgX1-HEK293 cells, Fluo-4 calcium fluorescence, agonist mode; stronger effect = higher value; B-score at 10 µM; actives 0.44% (n = 310,000);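 active = calcium response B-score plate-corrected fluorescence ratio at least 3 library SD, with starting fluorescence B-score inside 5 SD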
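Assay system: stable human MrgX1 HEK293 cell line. Quantity: 15,000 cells per well. Schedule: cells plated overnight, dye loaded 0.5 h 37 °C, 0.5 h room temperature. Detection: Fluo-4 NW calcium-flux fluorescence, kinetic read. Read-out basis: peak-minus-minimum fluorescence over baseline, converted to B scores. Control set: positive and negative control wells on each plate.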
MrgX1 allo act: allosterically activates human MrgX1 receptor signaling | Q96LB2 | MrgX1-HEK293, Fluo-4 calcium flux, FDSS; stronger effect = higher value | B-score at 10 µM | actives 0.63% (n = 310,000);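 active = plate-corrected calcium response at least 3 library SD above typical, normal starting fluorescence, not activating the receptor alone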;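 note: compound read alongside a low EC10 to EC30 dose of BAM8-22 agonist; peak minus trough fluorescence over baseline measured at the second addition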
MrgX1 allo conf: reconfirmed allosteric activator of human MrgX1 receptor; shares compounds with MrgX1 allo act; AID 602413; activation (ratio percentage), % at 10 µM; actives 13% (n = 1,200); MrgX1-HEK293, Fluo-4 calcium fluorescence, FDSS;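 active = ratio at least 3 SD above the weak peptide control, stable starting fluorescence, no direct agonism earlier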;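 note: compound followed by low BAM8-22 agonist challenge near EC20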
HEK293 Ca flux: MrgX1 antagonist counter-screen hit in parental HEK293 cells | fluorescence ratio F(max-min)/F0 at 10 µM | actives 2% (n = 4,000) | Fluo-4 calcium fluorescence, FDSS | shares compounds with MrgX1 antagonist;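 active = duplicate-averaged calcium fluorescence ratio at least three times the standard deviation of buffer wells, a nonspecific response in parental cells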
HEK293 Ca counter: counter-screen for MrgX1 allosteric activators: effect in parental HEK293 cells; fluorescence ratio F(max-min)/F0 at 10 µM; shares compounds with MrgX1 antagonist; parental HEK293 calcium flux, Fluo-4 fluorescence ratio; stronger effect = higher value; AID 624114; actives 0.4% (n = 4,000);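 active = calcium fluorescence ratio, averaged over duplicates, at least 3 SD of the buffer-well ratio, meaning a nonspecific response in receptor-free cells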;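 note: untransfected parental HEK293 lacking MrgX1 used as counterscreen for MrgX1 allosteric activators; fluorescence change taken during the second addition on a kinetic imager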
HEK293 Ca cntr2: counter-screen for MrgX1 activators: effect in parental HEK293 cells; Fluo-4 calcium fluorescence (FDSS); stronger effect = higher value; AID 624115; fluorescence ratio F(max-min)/F0 at 10 µM; actives 8.7% (n = 4,000); shares compounds with MrgX1 antagonist;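 active = calcium fluorescence ratio at least three times the spread of buffer wells, meaning a non-specific response in parental cells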
Numbers without * were called inactive; i = inactive; nt = no result shown. A selection: hits, their analogues and other compounds. The true share with any hit is near 4.7%.

SMILES | MrgX1 antagonist | RGS4 pot | KCC2 mod | RGS4 block | MrgX1 ag | MrgX1 allo act | MrgX1 allo conf | HEK293 Ca flux | HEK293 Ca counter | HEK293 Ca cntr2
CCc1nc2ccccc2c(C(=O)NCc2ccccc2)c1C | i | i | -0.348 | i | i | 6.98* | i | i | i | i
O=C(Nc1cccc(Cl)c1)c1ccc2ncsc2c1 | i | i | nt | i | i | 7.69* | i | i | i | i
CCC(=O)N(Cc1cc2cc(C)c(C)cc2[nH]c1=O)C1CCCCC1 | i | i | nt | i | i | 7.63* | i | i | i | i
CCCCn1c(N)c(-c2nc3ccccc3o2)c2c([N+](=O)[O-])nn(CC)c(=O)c21 | i | i | 0.193 | i | i | i | nt | nt | nt | nt
CCc1cc(C(=O)Nc2cc(S(=O)(=O)N(C)C)ccc2C)sc1C | i | i | -0.153 | i | i | 8.37* | i | i | i | i
COC(=O)c1cc(CNC(=O)Cc2ccsc2)ccc1OC | i | i | nt | i | i | i | nt | nt | nt | nt
O=C(COC(=O)CCCNC(=O)c1ccc(Cl)cc1)Nc1cc(Cl)c(Cl)cc1Cl | i | i | 0.0583 | i | i | i | nt | nt | nt | nt
CCCCN(C(=O)C1CCCC1)C1CCS(=O)(=O)C1 (centres undefined) | nt | i | nt | i | nt | nt | nt | nt | nt | nt
COc1ccccc1N1CCN(C(=O)CCC(=O)Nc2nnc(C(C)C)s2)CC1 | i | i | nt | i | i | i | nt | nt | nt | nt
CCN(CC)C(=S)SCc1csc(CC(=O)Nc2ccccc2C)n1 | i | i | nt | i | i | 9.84* | i | i | i | i
COc1cc(NC(=O)C2CCCC2)c(OC)cc1Cl | i | i | -0.541 | i | i | 6.59* | i | i | i | i
O=C(CSc1ccccc1)Nc1ccccc1N1CCOCC1 | i | i | -1.37 | i | i | 8.55* | i | i | i | i
Cc1ccc(C(=O)Nc2ccc(S(=O)(=O)Nc3cnc4ccccc4n3)cc2)cc1 | i | i | nt | i | i | i | nt | nt | nt | nt
CCOc1cc(/C=N/Nc2nc(-c3cccs3)c(NC(C)=O)s2)ccc1O | i | i | 0.051 | i | i | i | nt | nt | nt | nt
Cc1cc(C)cc(NC(=O)C(=O)NCCCN2CCCC2=O)c1 | i | i | nt | i | i | i | nt | nt | nt | nt
Cc1[nH]ccc(=O)c1OCC(=O)O | i | i | 0.0752 | i | i | i | nt | nt | nt | nt
O=C(NC(=S)Nc1cc(S(=O)(=O)N2CCOCC2)ccc1N1CCOCC1)C1CCCC1 | i | i | -0.367 | i | i | 7.06* | 6.4%* | i | i | i
O=C(Nc1nccs1)C1C2/C=C\CCCCC21 (centres undefined) | i | i | -0.769 | i | i | 12* | i | i | i | i
CCn1c(O)c(N=NC(=O)CNc2ccc(C)cc2)c2ccccc21 | i | i | 1.62 | i | i | i | nt | nt | nt | nt
CCN(CC)C(=O)CSc1nc(-c2ccco2)cc(C(F)(F)F)c1C#N | i | i | 0.511 | i | i | i | nt | nt | nt | nt
CC(=O)N(C)c1ccc(N=NC2C(=O)N(C(N)=S)N=C2C)cc1 (centres undefined) | i | i | nt | i | i | i | nt | nt | nt | nt
Cc1noc(NS(=O)(=O)c2ccc(N/C=C\C(=O)c3cccs3)cc2)c1C | i | i | -0.97 | i | i | i | nt | nt | nt | nt
CCC1(C)Cc2ccccc2-c2nc(NCCO)n(-c3ccccc3)c(=O)c21 (centres undefined) | i | i | 1.37 | i | i | 7.73* | i | i | i | i
CCC(c1nnnn1CCc1ccccc1)N1CCN(c2ccc(OC)cc2)CC1 (centres undefined) | i | i | -1.15 | i | i | 7.73* | i | i | i | i
Cc1c(C)n(CC(O)CN2C(=O)c3ccccc3S2(=O)=O)c2ccccc12 (centres undefined) | i | i | nt | i | i | 10.3* | i | i | i | i
SMILES | MrgX1 antagonist | RGS4 pot | KCC2 mod | RGS4 block | MrgX1 ag | MrgX1 allo act | MrgX1 allo conf | HEK293 Ca flux | HEK293 Ca counter | HEK293 Ca cntr2
Cc1ccc(C)c(-c2nnc(NC(=O)C3=COCCO3)o2)c1 | i | i | nt | i | i | i | nt | nt | nt | nt
COc1ccc(N(CC(=O)Nc2cc(OC)ccc2OC)S(C)(=O)=O)cc1 | i | i | 0.504 | i | i | i | nt | nt | nt | nt
Cc1ccc(-c2nnn(CC(=O)N(c3ccc(F)cc3)C(C(=O)NC3CCCC3)c3ccco3)n2)o1 (centres undefined) | i | i | -0.576 | i | i | i | nt | nt | nt | nt
Cc1cccc(C)c1NC(=O)CNC(=O)CCCc1c[nH]c2ccccc12 | i | i | nt | i | i | i | nt | nt | nt | nt
Cc1nn(CC(=O)N2CCN(c3ccccn3)CC2)c(=O)c2cc3sccc3n12 | i | i | nt | i | i | i | nt | nt | nt | nt
O=C(Nc1nnc(SCC(=O)N2CCCCC2)s1)c1ccc(F)cc1F | i | i | nt | i | i | 6.78* | i | i | i | i
Cc1ccc(-c2ccc(C(=O)NCCCNC(=O)c3cnccn3)o2)cc1Cl | i | i | nt | i | i | 18.3* | 13.5%* | i | i | i
O=C1CN(C(=O)/C=C/c2ccc(Br)cc2)CCN1 | i | i | nt | i | i | i | nt | nt | nt | nt
O=C(NCCCNC(=O)c1ccc(-c2cc(Cl)ccc2Cl)o1)c1cnccn1 | i | i | nt | i | i | 17.7* | 19.6%* | i | i | i
CCOCCCn1c(=S)[nH]c2cc(C(=O)NCCCN(CC)CC)ccc2c1=O | i | i | -0.127 | i | i | i | nt | nt | nt | nt
O=S(=O)(Nc1nc2ccccc2s1)c1ccc(Br)s1 | i | i | -1.74 | i | i | 7.19* | i | i | i | i
CCc1nn(C(CC)C(=O)NCc2cccc(OC)c2OC)c(=O)c2cc3occc3n12 (centres undefined) | i | i | nt | i | i | i | nt | nt | nt | nt
CCOC(=O)c1sc(=NC(=O)COc2ccccc2)n(C)c1C | i | i | -0.784 | i | i | 10.5* | i | i | i | i
